Structures are written as SMILES. In brackets after ≈: the same amount, converted by molar mass.

What all share (assay type): functional
In experiment [1] the test system is Escherichia coli. Nature of the experiment: Antibacterial activity against Escherichia coli ATCC 25922. The gist of the method: (§1)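 Compound-loaded discs were placed on nutrient agar inoculated separately with fresh bacterial strains. Plates were incubated at 37 °C for 24 h with separate solvent and growth controls. Zone of inhibition and MIC were measured. Ciprofloxacin was the reference drug.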

Experiment [2] relates to Candida albicans. Nature of the experiment: Antifungal activity against Candida albicans NCIM 3100 at 10 ug/ml. The note with it: read-out: IZ. The gist of the method:
(§2)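 Serial dilution method on Sabouraud agar (peptone, D-glucose, agar; pH 5.7) seeded with a saline spore suspension made from a loopful of each strain. Plates were dried for 1 h at incubator temperature. Test solutions in DMSO went into punched wells, with a DMSO control. Incubation was at 37 °C for 3–4 days. Zone of inhibition and MIC were read against ciclopiroxolamine as standard.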

In experiment [3] the test system is Talaromyces marneffei. Description: Antifungal activity against Penicillium marneffei at 10 ug/ml. The note with it: read-out: IZ. In a few lines:
as §2

Experiment [4] relates to Pseudomonas aeruginosa. Nature of the experiment: Antibacterial activity against Pseudomonas aeruginosa ATCC 27853. In a few lines: as §1
Experiment [5] has as its system Staphylococcus aureus. Description: Antibacterial activity against Staphylococcus aureus ATCC 25923. The gist of the method: as §1
Experiment [6] relates to Klebsiella pneumoniae. Nature of the experiment: Antibacterial activity against Klebsiella pneumoniae at 10 ug/ml. Particulars: read-out: IZ. The gist of the method: as §1
The test system of experiment [7] is Aspergillus flavus. Nature of the experiment: Antifungal activity against Aspergillus flavus NCIM 524 by dilution method. In a few lines: as §2
The test system of experiment [8] is Aspergillus fumigatus. Nature of the experiment: Antifungal activity against Aspergillus fumigatus NCIM 902 by dilution method. The gist of the method:
as §2

Experiment [9] relates to Escherichia coli. Nature of the experiment: Antibacterial activity against Escherichia coli ATCC 25922 at 10 ug/ml. Particulars: read-out: IZ. The gist of the method:
as §1

The subject of experiment [10] is Staphylococcus aureus. Nature of the experiment: Antibacterial activity against Staphylococcus aureus ATCC 25923 at 10 ug/ml by disk diffusion method. The note with it: read-out: IZ. In a few lines:
as §1
(In general: In agar diffusion tests the substance spreads into inoculated agar from a disc or well.)

Experiment [11] relates to Candida albicans. Description: Antifungal activity against Candida albicans NCIM 3100 by dilution method. In a few lines: as §2
For experiment [12], the system named is Pseudomonas aeruginosa. Nature of the experiment: Antibacterial activity against Pseudomonas aeruginosa ATCC 27853 at 10 ug/ml. The note with it: read-out: IZ. In a few lines:
as §1

The subject of experiment [13] is Klebsiella pneumoniae. Description: Antibacterial activity against Klebsiella pneumoniae. The gist of the method:
as §1

For experiment [14], the system named is Talaromyces marneffei. Description: Antifungal activity against Penicillium marneffei by dilution method. The gist of the method: as §2
For experiment [15], the system named is Aspergillus flavus. Nature of the experiment: Antifungal activity against Aspergillus flavus NCIM 524 at 10 ug/ml. The note with it: read-out: IZ. In a few lines:
as §2

The subject of experiment [16] is Aspergillus fumigatus. Description: Antifungal activity against Aspergillus fumigatus NCIM 902 at 10 ug/ml. The note with it: read-out: IZ. In a few lines:
as §2

On to `CCOC(=O)C1=C(C)N=c2s/c(=C\c3ccc(-c4ccc(Cl)cc4)o3)c(=O)n2C1c1ccc(SC)cc1` (configuration not stated), for which the MIC in experiment [1] stood at 25 µg/mL (≈ 45.4 µM); in experiment [4] it was 12.5 µg/mL (≈ 22.7 µM); in experiment [5], 25 µg/mL (≈ 45.4 µM); in experiment [7], 12.5 µg/mL (≈ 22.7 µM); in experiment [8] it was 12.5 µg/mL (≈ 22.7 µM); in experiment [11], 6 µg/mL (≈ 10.9 µM). In addition, the MIC in experiment [13] and in [14] was 12.5 µg/mL (≈ 22.7 µM) each time. The zone of inhibition at 10 µg/mL was found to be 19 mm in [2]; 11 mm in experiment [3]; 12 mm in [6]; 10 mm in experiment [9]; 12 mm in experiment [10]; 10 mm in [12]. The zone of inhibition at 10 µg/mL in experiment [15] worked out at 17 mm; in experiment [16], 10 mm.
`CCOC(=O)C1=C(C)N=c2s/c(=C\c3ccc(-c4ccc(Cl)cc4Cl)o3)c(=O)n2C1c1ccc(SC)cc1` (configuration not stated): the minimal inhibitory concentration (MIC) in experiment [1] was 25 µg/mL (≈ 42.7 µM); in [4], 6 µg/mL (≈ 10.2 µM); in experiment [5] it was 12.5 µg/mL (≈ 21.3 µM); in experiment [7], 12.5 µg/mL (≈ 21.3 µM); in [8], 12.5 µg/mL (≈ 21.3 µM); in experiment [11], 6 µg/mL (≈ 10.2 µM). Further, the MIC in [13] and in experiment [14] was 6 µg/mL (≈ 10.2 µM) throughout. In addition, the zone of inhibition at 10 µg/mL came out at 20 mm in [2]; 18 mm in experiment [3]; 20 mm in [6]; 11 mm in experiment [9]; 19 mm in experiment [10]; 23 mm in [12]. In addition, the results for the zone of inhibition at 10 µg/mL in experiment [15] and in experiment [16] were 18 mm and 10 mm, respectively.
For `CCOC(=O)C1=C(C)N=c2s/c(=C\c3ccc(-c4ccc(Br)cc4)o3)c(=O)n2C1c1ccc(SC)cc1` (configuration not stated), the MIC in [1] was 12.5 µg/mL (≈ 21 µM); in experiment [4], 6 µg/mL (≈ 10.1 µM); in [5] it was 12.5 µg/mL (≈ 21 µM); in experiment [7] it was 12.5 µg/mL (≈ 21 µM); in experiment [8], 12.5 µg/mL (≈ 21 µM); in experiment [11], 6 µg/mL (≈ 10.1 µM). Also, the MIC in [13] and in experiment [14] was 6 µg/mL (≈ 10.1 µM) throughout. Further, the zone of inhibition at 10 µg/mL in [2] was 19 mm; in experiment [3] it was 20 mm; in experiment [6], 20 mm; in experiment [9], 18 mm; in experiment [10] it was 18 mm; in experiment [12], 23 mm. Moreover, the values for the zone of inhibition at 10 µg/mL in experiment [15] and in [16] were 18 mm and 12 mm, respectively.
Consider `CCOC(=O)C1=C(C)N=c2s/c(=C\c3ccc(SC)cc3)c(=O)n2C1c1ccc(SC)cc1` (configuration not stated), for which the MIC is 25 µg/mL (≈ 50.3 µM) in [1]; 12.5 µg/mL (≈ 25.2 µM) in experiment [4]; 25 µg/mL (≈ 50.3 µM) in experiment [5]; 25 µg/mL (≈ 50.3 µM) in experiment [7]; 12.5 µg/mL (≈ 25.2 µM) in [8]; 12.5 µg/mL (≈ 25.2 µM) in experiment [11]. In addition, the MIC in experiment [13] and in [14] was 12.5 µg/mL (≈ 25.2 µM) throughout. The zone of inhibition at 10 µg/mL is 10 mm in experiment [2]; 12 mm in experiment [3]; 12 mm in experiment [6]; 12 mm in experiment [9]; 10 mm in experiment [10]; 13 mm in experiment [12]. For the same molecule, the zone of inhibition at 10 µg/mL was determined as 10 mm in experiment [15] and 12 mm in experiment [16].
Take `O=C(O)c1cn(C2CC2)c2cc(N3CCNCC3)c(F)cc2c1=O` [CIPROFLOXACIN]: the MIC in [1] worked out at 12.5 µg/mL (≈ 37.7 µM); in experiment [4] it was 6 µg/mL (≈ 18.1 µM); in [5] it was 12.5 µg/mL (≈ 37.7 µM); in [13] it was 6 µg/mL (≈ 18.1 µM). Moreover, the zone of inhibition at 10 µg/mL was found to be 20 mm in experiment [6], 18 mm in experiment [9], 19 mm in [10] and 25 mm in experiment [12].

The MIC is the smallest concentration in the dilution series that meets the test's criterion for growth inhibition. Higher therefore signals a less susceptible organism.

Values taken from ChEMBL document CHEMBL1143775, “Convenient one pot synthesis of some novel derivatives of thiazolo[2,3-b]dihydropyrimidinone possessing 4-methylthiophenyl moiety and evaluation of their antibacterial and antifungal activities” (2007).
